Columns and labels:
Type in all cases: functional
Leishmania tropica [1] = assay: Growth inhibition of MDR (DNM-R150) L. Tropica line at 15 uM concentration
Method in brief: (§1)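 Daunomycin-resistant (DNM-R150) promastigotes, log phase, 3 × 10⁵ cells per well, co-exposed to 150 μM DNM plus sesquiterpene (DMSO stock diluted in medium; final DMSO ≤0.3%). Incubated 72 h at 28 °C in RPMI 1640-modified medium with 20% heat-inactivated FBS. MTT added for 4 h, formazan dissolved in 20% SDS, A540 read. %GI calculated relative to control cells given the same DNM without modulator.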

Leishmania tropica [2] = assay: Growth inhibition of MDR (DNM-R150) L. Tropica line at 30 uM concentration; method in brief: as §1
Leishmania tropica [3] = assay: Growth inhibition of MDR (DNM-R150) L. Tropica line at 7.5 uM concentration; method in brief: as §1
Leishmania tropica [4] = assay: Growth inhibition of wild type L. Tropica parasite at 15 uM concentration
Method in brief: (§2)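 Intrinsic toxicity assay on wild-type LRC clone promastigotes, log phase, 3 × 10⁵ cells per well, exposed to sesquiterpene without DNM (DMSO stock diluted in medium; final DMSO ≤0.3%). Incubated 72 h at 28 °C in RPMI 1640-modified medium with 20% FBS. Viability read by MTT (4 h, SDS solubilization, 540 nm). Survival is absorbance ratio to untreated control, expressed as %GI.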

Leishmania tropica [5] = assay: Growth inhibition of wild type L. Tropica parasite at 30 uM concentration; method in brief: as §2
Leishmania tropica [6] = assay: Growth inhibition of wild type L. Tropica parasite at 7.5 uM concentration; method in brief: as §2

Row | SMILES | inhibition (Leishmania tropica [1]) | inhibition (Leishmania tropica [2]) | inhibition (Leishmania tropica [3]) | inhibition (Leishmania tropica [4]) | inhibition (Leishmania tropica [5]) | inhibition (Leishmania tropica [6])
1 | CC(=O)O[C@@H]1[C@H](OC(=O)/C=C/c2ccccc2)[C@@]2(C)[C@@H](OC(=O)c3ccccc3)CC3CC2(OC3(C)C)[C@@](C)(O)[C@H]1OC(=O)c1cccnc1 (some centres undefined) | 90.3% | 94.7% | 82% | 3.7% | 7.5% | 2.5%
2 | CC(=O)O[C@@H]1[C@H](OC(=O)c2cccnc2)[C@@]2(C)[C@@H](OC(=O)c3ccccc3)[C@@H](OC(=O)c3ccccc3)C3CC2(OC3(C)C)[C@@](C)(O)[C@H]1OC(C)=O (some centres undefined) | 54% | 89% | 23.9% | 6% | 11% | 0.5%
3 | CC(=O)O[C@@H]1[C@H](OC(=O)c2ccccc2)[C@@]2(C)[C@@H](OC(=O)c3ccccc3)[C@@H](OC(C)=O)C3CC2(OC3(C)C)[C@@](C)(O)[C@H]1OC(C)=O (some centres undefined) | 65% | 90% | 39% | 14.4% | 23% | 1.7%
4 | CC(=O)O[C@@H]1C2[C@H](OC(C)=O)[C@H](OC(=O)c3ccccc3)[C@]3(C)[C@@H](OC(=O)c4ccccc4)[C@H](OC(=O)c4ccccc4)C[C@](C)(O)C13OC2(C)C (some centres undefined) | 82.2% | 92% | 60.3% | 19.7% | 16.2% | 9.7%
5 | CC(=O)OC[C@]12[C@@H](OC(=O)c3ccccc3)CC3[C@@H](OC(=O)c4ccccc4)C1(OC3(C)C)[C@@](C)(O)C[C@@H](OC(=O)c1cccnc1)[C@@H]2OC(C)=O (some centres undefined) | 91.3% | 94.8% | 80.7% | 25.8% | 45% | 8.2%
6 | CC(=O)O[C@@H]1[C@H](OC(=O)c2ccccc2)[C@@]2(C)[C@@H](OC(=O)/C=C/c3ccccc3)C[C@H]3[C@@H](OC(C)=O)[C@]2(OC3(C)C)[C@@](C)(O)[C@H]1OC(=O)c1cccnc1 | 13.5% | 45% | 7.3% | 1.5% | 1.9% | 1.5%
7 | CC(=O)O[C@@H]1[C@H](OC(=O)c2cccnc2)[C@@]2(C)[C@@H](OC(=O)c3ccccc3)[C@@H](OC(C)=O)C3CC2(OC3(C)C)[C@@](C)(O)[C@H]1OC(=O)c1ccccc1 (some centres undefined) | 44% | 69.7% | 21.4% | 12.9% | 19.7% | 0%
8 | CC(=O)O[C@H]1[C@H](O)[C@@H](C)C23OC(C)(C)C(C[C@H](OC(=O)c4ccccc4)[C@]2(C)[C@H]1OC(=O)c1ccccc1)[C@H]3OC(C)=O (some centres undefined) | 54% | 77.5% | 32% | 3.5% | 11.7% | 0%
9 | CC(=O)O[C@@H]1[C@H](OC(=O)c2ccccc2)[C@@]2(C)[C@@H](OC(=O)c3ccccc3)CC3[C@@H](OC(C)=O)C2(OC3(C)C)[C@@](C)(O)[C@H]1OC(=O)c1cccnc1 (some centres undefined) | 30.7% | 69.5% | 10% | 0.7% | 3.7% | 2.2%
10 | CC(=O)O[C@H]1C[C@](C)(O)C23CC(C[C@H](OC(=O)c4ccccc4)[C@]2(C)[C@H]1OC(=O)c1ccccc1)C(C)(C)O3 (some centres undefined) | 89.7% | 94% | 82% | 4.1% | 13.3% | 5.3%
11 | CC(=O)OC[C@]12[C@@H](OC(=O)c3ccccc3)CC3[C@@H](OC(=O)c4ccccc4)C1(OC3(C)C)[C@H](C)C[C@@H](OC(=O)c1cccnc1)[C@@H]2OC(C)=O (some centres undefined) | 87.9% | 93.7% | 83.7% | 27.5% | 35% | 11.5%
12 | CC(=O)O[C@H]1C[C@](C)(O)C23CC(C[C@H](OC(=O)/C=C/c4ccccc4)[C@]2(C)[C@H]1OC(=O)c1ccccc1)C(C)(C)O3 (some centres undefined) | 92.8% | 94.3% | 88.2% | 7.3% | 7.5% | 0%
13 | CC(=O)O[C@@H]1C2[C@H](OC(C)=O)[C@H](OC(=O)c3ccccc3)[C@]3(C)[C@@H](OC(=O)c4ccccc4)[C@H](OC(=O)c4cccnc4)C[C@@H](C)C13OC2(C)C (some centres undefined) | 79.3% | 94.5% | 42.2% | 13% | 13.3% | 1.7%
14 | CC(=O)O[C@@H]1[C@H](OC(=O)c2ccccc2)[C@@]2(C)[C@@H](OC(=O)c3ccccc3)[C@@H](OC(=O)c3ccccc3)C3CC2(OC3(C)C)[C@@](C)(O)[C@H]1OC(C)=O (some centres undefined) | 79% | 93% | 48.7% | 15.8% | 20.5% | 0.5%

Source: ChEMBL document CHEMBL1134324, “Chemosensitization of a multidrug-resistant Leishmania tropica line by new sesquiterpenes from Maytenus magellanica and Maytenus chubutensis” (J Med Chem, 2001)
